# Screening results as filed in PubChem BioAssay.
# b-catenin transl: alters nuclear translocation of beta-catenin in HeLa cells. immunofluorescence imaging. nuclear translocation activity, % at 5 µM. 0.3% of 190,000 active;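 active means nuclear translocation activity above 50% at 5 µM, with a well cell count of 50 or more; inconclusive means wells under 50 cells across six images, flagged as toxic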;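 further: per-cell ratio of nuclear to cytoplasmic median beta-catenin stain intensity; plate controls were DMSO negative control for no effect and GSK-3 inhibitor IX positive control for full effect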
#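 Test system: HeLa cells, endogenous beta-catenin; Compound: single 5 µM dose plus 0.02–20 µM confirmation series; Times: compound exposure 24 h at 37°C; Signal: fluorescence imaging of beta-catenin antibody stain plus DAPI; Read-out: % activation, nuclear-to-cytoplasmic median beta-catenin signal ratio per cell.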
# MT stabilize HCS: microtubule stabilizers in HeLa cells; HeLa tubulin immunostaining HCS, 24 h; share of cells brighter than vehicle mean+2SD; % tubulin-high responders, % at 10 µM; 0.83% of 200,000 active; AID 2205;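 active means plate Z-score above 3 for both tubulin-high and condensed-nucleus cell shares, with cell loss under 80%, at 10 µM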;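 further: anti alpha tubulin signal scored within the nucleus-defined area of each cell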
# Pf gametocyte: kills late stage P. falciparum gametocytes; P. falciparum stage V gametocytes, ATP luminescence, 24 h; inhibition, % at 10.9 µM; 0.065% of 150,000 active;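 active means inhibition above the mean plus 3 SD of compounds within the control limits, set per campaign, cut at about 38% in these data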;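 further: 0% = DMSO wells and 100% = medium only without gametocytes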
# WT yeast gro inh: growth inhibition of WT yeast, mitochondrial fusion screen; mitochondrial fusion phenotypic screen, WT strain; inhibition, % at 10 µM; 2.1% of 190,000 active; AID 1362; in the data active means inhibition above about 58%; tested in S. cerevisiae
# KCC2 mod: modulates chloride dependent transport by human KCC2; KCC2 cells, thallium flux FluoZin-2 fluorescence; B-score of Tl+ flux slope (higher = more flux/activation; lower = inhibition) at 10 µM; 2.2% of 190,000 active; AID 1456;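 active means thallium flux slope and its plate-corrected score both differing from the plate sample mean at a set confidence after two filtering rounds, in either direction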;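 further: slope of fluorescence scaled to starting intensity during 10 to 20 s after thallium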
# Target sequence (Q9H2X9 whole entry, looked up): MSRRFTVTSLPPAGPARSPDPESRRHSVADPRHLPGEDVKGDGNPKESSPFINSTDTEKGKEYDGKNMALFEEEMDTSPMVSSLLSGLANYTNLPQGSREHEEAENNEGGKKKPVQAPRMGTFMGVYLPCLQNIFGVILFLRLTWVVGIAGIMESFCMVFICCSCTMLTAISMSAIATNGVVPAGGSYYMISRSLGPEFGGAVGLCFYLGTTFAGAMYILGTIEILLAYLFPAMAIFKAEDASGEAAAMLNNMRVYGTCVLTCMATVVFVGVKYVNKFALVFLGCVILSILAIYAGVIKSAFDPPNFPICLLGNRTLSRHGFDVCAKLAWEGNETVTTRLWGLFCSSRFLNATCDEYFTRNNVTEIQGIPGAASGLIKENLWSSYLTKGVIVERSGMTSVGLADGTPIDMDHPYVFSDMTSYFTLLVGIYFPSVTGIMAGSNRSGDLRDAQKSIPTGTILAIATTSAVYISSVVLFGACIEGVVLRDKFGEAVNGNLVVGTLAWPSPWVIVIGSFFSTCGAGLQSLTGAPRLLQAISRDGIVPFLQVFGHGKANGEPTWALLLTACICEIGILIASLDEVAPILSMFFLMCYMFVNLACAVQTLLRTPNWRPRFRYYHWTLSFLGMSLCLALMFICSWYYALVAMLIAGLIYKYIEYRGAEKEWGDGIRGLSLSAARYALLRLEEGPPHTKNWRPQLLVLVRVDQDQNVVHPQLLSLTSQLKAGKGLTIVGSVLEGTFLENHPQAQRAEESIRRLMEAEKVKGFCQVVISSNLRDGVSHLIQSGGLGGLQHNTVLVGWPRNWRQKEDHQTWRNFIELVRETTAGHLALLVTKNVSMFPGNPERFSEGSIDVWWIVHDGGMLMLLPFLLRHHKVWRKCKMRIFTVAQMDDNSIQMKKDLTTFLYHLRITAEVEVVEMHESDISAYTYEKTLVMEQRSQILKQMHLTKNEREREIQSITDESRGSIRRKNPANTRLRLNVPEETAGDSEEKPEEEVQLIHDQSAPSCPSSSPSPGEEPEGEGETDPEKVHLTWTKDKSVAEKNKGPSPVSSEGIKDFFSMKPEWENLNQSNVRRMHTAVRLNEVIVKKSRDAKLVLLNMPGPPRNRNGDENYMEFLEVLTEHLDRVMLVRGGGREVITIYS
# KCC2 sec1: KCC2 (human) modulation, secondary assay; shares compounds with KCC2 mod; HEK293-KCC2, thallium flux, FluoZin2 fluorescence; stronger effect = higher value; 15% of 3,700 active; normalised thallium flux (F/F0 slope) at 10 µM;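 active means thallium flux slope above the same plate's solvent-only control mean plus 3 SD; inconclusive means the two replicate wells disagree; inactive means no significant difference from solvent-only control wells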
# KCC2 bumet counter: thallium flux despite bumetanide block in KCC2 cells, secondary assay 3. shares compounds with KCC2 mod. HEK293-KCC2 + bumetanide/ouabain, thallium flux FluoZin2; stronger effect = higher value. normalized thallium flux at 10 µM. 49% of 3,700 active;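 active means thallium entry rate above the same plate's blocked-transporter control wells by more than 3 SD; inconclusive means the two repeat wells disagree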;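 further: raw slope of fluorescence over initial fluorescence between 10 and 20 s after thallium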
# KCC2 sec2: confirmation of human KCC2 transport modulators | shares compounds with KCC2 mod | HEK293-KCC2, thallium flux FluoZin2 fluorescence; actives lie on both sides; F/F0 rise rate, 10–20 s post-thallium | normalized thallium flux at 10 µM | 23% of 3,700 active | AID 1715;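 active means thallium flux slope more than 3 SD above or below the plate's solvent-only control mean, mostly below; inconclusive means the two repeat wells disagreed; inactive means no significant shift from solvent-only controls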;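 further: raw slope with 0.1% DMSO as baseline and bumetanide as block control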
# HEK counter1: acts in parental HEK cells, KCC2 counter-screen; shares compounds with KCC2 mod; HEK293 parental cells, thallium flux FluoZin2, ouabain; baseline-ratio fluorescence slope, 10–20 s after thallium; thallium flux rate (normalised fluorescence) at 10 µM; 46% of 3,700 active; AID 1716;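 active means thallium flux rate significantly above the same plate's solvent-only control wells, beyond their mean plus 3 SD; inconclusive means the two replicate wells gave conflicting results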
# KCC2 retest ouab: modulates human KCC2 on retest with ouabain. shares compounds with KCC2 mod. HEK293-KCC2, thallium flux FluoZin2 fluorescence; bidirectional: low = inhibitor, high = activator. raw Tl+ flux slope (below DMSO = inhibition, above = activation) at 10 µM. 48% of 3,700 active. AID 1717;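 active means thallium flux slope beyond 3 SD from same-plate DMSO control mean in most replicates, usually higher, sometimes lower; inconclusive means repeat tests gave conflicting results; inactive means no significant difference from controls in most replicates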;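 further: slope of initial-normalized fluorescence between seconds 10 and 20 after thallium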
# HEK293 Tl flux2: counter-screen for KCC2 modulators: effect in parental HEK293 cells; thallium flux slope at 10 µM; shares compounds with KCC2 mod; thallium flux FluoZin-2 fluorescence slope; 33% of 3,700 active; AID 1718;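 active means thallium flux slope above the same plate's solvent-control mean plus 3 SD in both duplicate wells; inconclusive means duplicate wells that disagreed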;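 further: run without ouabain in cells lacking the KCC2 cotransporter; slope of fluorescence scaled to its starting value between 10 and 20 s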
# * hit, by the source's call; ? = inconclusive; / = no result given. Shown are actives, neighbours in structure and some others; about 4% of the full set was active somewhere.
SMILES,b-catenin transl,MT stabilize HCS,Pf gametocyte,WT yeast gro inh,KCC2 mod,KCC2 sec1,KCC2 bumet counter,KCC2 sec2,HEK counter1,KCC2 retest ouab,HEK293 Tl flux2
O=C(CSc1nnc(-c2cnccn2)n1Cc1ccco1)c1ccc2ccccc2c1,1,4,/,-5,/,0.015,0.0046,?,?,0.013*,0.0092
COc1cccc(C(=O)NN/C(C)=C/C(=O)C(F)(F)C(F)(F)C(F)(F)F)c1,2,5,/,9,0.77,/,/,/,/,/,/
Cc1ccc(-n2c(=O)c3ccccc3n(CC(=O)C(C)(C)C)c2=O)cc1,0,2,12,7,0.23,/,/,/,/,/,/
Cc1cc(SCC(=O)NC(=O)NCc2ccco2)nc2c(C)cccc12,-3,5,/,-9,4.4*,0.0076,0.0063*,0.034,0.019*,?,0.016*
C=CCn1c(O)c(N=NC(=O)OCC)c2ccccc21,-1,2,13,-6,-0.53,/,/,/,/,/,/
CC1=C(C(N)=O)S(=O)(=O)c2ccccc21,0,/,/,/,/,/,/,/,/,/,/
O=C(COc1cccc(Br)c1)N/N=C/C(=O)c1ccccc1,1,1,-1,8,5.9*,0.0055,0.014*,0.032,0.012*,?,0.015*
c1ccc(CNc2nc(CN3CCOCC3)nc3scc(-c4ccccc4)c23)cc1,2,1,-17,54,-1.1,/,/,/,/,/,/
CC1(C(=O)OCC(=O)Nc2ccc(C(N)=O)cc2)CC1(Cl)Cl (stereo not given),1,9,8,-13,0.29,/,/,/,/,/,/
O=c1c2cc(Cl)ccc2nc(-c2ccccc2)n1O,0,2,6,2,50*,0.032*,0.073*,0.033,0.034*,0.052*,0.018*
Cc1[nH]n(-c2ccccc2)c(=O)c1-c1ccccc1,0,2,/,5,0.25,/,/,/,/,/,/
N#C/C(=C\c1ccc(O)c([N+](=O)[O-])c1)c1nc2ccccc2s1,3,4,7,56,-6.2*,0.0079,0.006,0.032,0.007,0.013*,0.01
CCCN=C1N/C(=C\c2ccco2)C(=O)N1c1ccccc1,-7,2,/,-2,0.12,/,/,/,/,/,/
S=C(NCCc1ccccc1)NC1CCCCCC1,1,2,-2,68*,-4.2*,0.0058*,?,0.029,0.0065,?,0.011
Nn1c(Cc2cccc3ccccc23)nnc1SCCOc1ccc(F)cc1,0,2,6,18,-1.6,/,/,/,/,/,/
O=c1[nH][nH]c2cc(=O)n(-c3ccc(Cl)cc3)nc12,2,2,/,5,0.039,/,/,/,/,/,/
CC(CN(C)Cc1nc(Cc2cccc(C(F)(F)F)c2)no1)CN1CCCC1 (stereo not given),-2,5,11,0,0.24,/,/,/,/,/,/
CNc1cccc2c1C(=O)c1ccccc1C2=O,-1,4,-3,20,-0.028,/,/,/,/,/,/
Cc1c(C)c2cc(Cl)c(O)c(CN3CCN(C)CC3)c2oc1=O,-9,4,-12,7,/,/,/,/,/,/,/
O=C(NC1CCCC1)c1cc(=O)[nH]c2ccccc12,/,/,2,/,/,/,/,/,/,/,/
CSc1cccc(NC(=S)NC(=O)c2cccnc2)c1,/,/,-4,/,/,/,/,/,/,/,/
COc1ccc(NS(=O)(=O)c2ccc(N3CCCC3=O)cc2)cn1,-1,11,-20,-15,0.055,/,/,/,/,/,/
CCOc1cc(/C=N/N=C(N)N)ccc1OCc1ccc(Cl)cc1,?,65,-16,52,0.12,/,/,/,/,/,/
COC(=O)[C@@H](NC(=O)O[C@@H]1C(=O)c2cc(Br)ccc2O[C@H]1c1cccc(OC)c1)C(C)C,/,3,/,29,9.3*,0.0063,0.013*,0.03,0.015*,?,?
COC(=O)CN(c1ccccc1)S(=O)(=O)c1cc(Br)ccc1OC,1,4,-2,16,-2.3,/,/,/,/,/,/
SMILES,b-catenin transl,MT stabilize HCS,Pf gametocyte,WT yeast gro inh,KCC2 mod,KCC2 sec1,KCC2 bumet counter,KCC2 sec2,HEK counter1,KCC2 retest ouab,HEK293 Tl flux2
Cc1ccc(NC(=S)N/N=C/c2ccc([N+](=O)[O-])s2)cc1,-3,2,4,74,15*,0.014*,0.047*,0.035,?,0.041*,0.02*
Cc1ccc(CNC(=O)c2ccc(Cn3cc(-c4ccc(C)cc4)nc3-c3ccncc3)cc2)cc1,/,/,-23,/,/,/,/,/,/,/,/
COc1ccc(-c2nnc3n(CCc4ccccc4)c(=O)c4ccccc4n23)cc1OC,-2,2,7,11,4.4*,0.0088,0.017*,0.028,0.0097*,?,?
CCc1cc2c(SCC(=O)C(C#N)=C3N(C)c4ccccc4N3C)ncnc2s1,1,2,7,17,/,0.0079,0.0095*,0.03,0.007,0.015,0.0098
O=C1CSC(=Nc2ccccc2)N1,2,1,7,11,5.7*,0.0079,?,0.033,0.008,0.022,?
Cc1ccc(C(=O)NC(=S)NNS(=O)(=O)c2ccc(C)cc2)cc1,0,2,/,55,6.2*,0.017*,0.023*,0.035,0.0092*,0.024,0.012*
Cc1cc(Cl)ccc1OCCCC(=O)N/N=C/c1cccc([N+](=O)[O-])c1,2,3,-9,7,-0.071,/,/,/,/,/,/
O=C(Nc1nc(SCc2ccc(F)cc2)ns1)c1ccco1,-2,4,/,68*,-3.7*,0.0059,?,0.021*,?,0.012*,0.011
Cc1ccc(CNC(=S)N2CCOCC2)cc1,-1,2,/,-16,0.01,/,/,/,/,/,/
CC1CC(=O)c2cnc(Nc3cccc(C(F)(F)F)c3)nc2C1 (stereo not given),-1,9,-13,1,-3*,0.012*,?,0.034,0.0081,0.023,0.011
CCC1=NN2C(=N)/C(=C\c3cccn3-c3ccc(C)c(C)c3)C(=O)N=C2S1,-3,2,6,14,7*,0.0062,0.048*,0.049*,0.037*,0.042*,0.034*
